Converted amounts (≈) assume the structure as drawn.
Assays:
[1] = Solubility at pH 7; type: physicochemical; details: buffer
[2] = biological target: Cyclin-dependent kinase 1/cyclin B1 (Homo sapiens, UniProt P06493); assay: Inhibition of CDK1/Cyclin B
Summary of the method: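 Biochemical kinase-panel assay against the CDK1/cyclin B complex; IC50 in μM, reported as the mean of two or more experiments.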

A2780 [3] = assay: Effect on cell cycle progression in human A2780 cells assessed as increase in accumulation at […] phase at 1 uM after 24 hrs by flow cytometry; type: functional
Summary of the method: (§1)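 A2780 cells (ECACC) were seeded at 25 000 cells/cm² in RPMI 1640 pH 7.4 with 10% FBS, 2 mM L-glutamine and penicillin-streptomycin, at 37 °C and 5% CO2. After 24 h, cells were exposed to 1 μM compound for 24 h. Floating and trypsin/EDTA-detached cells were pooled and PBS-washed. Samples were split for flow cytometry and BrdU incorporation. Results are expressed versus untreated control cells.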

A2780 [4] = assay: Effect on cell cycle progression in human A2780 cells assessed as decrease in accumulation at S phase at 1 uM after 24 hrs by flow cytometry; type: functional; set-up: scale not given: the % may be the effect or the level left; summary of the method: as §1
A2780 [5] = assay: Effect on cell cycle progression in human A2780 cells assessed as decrease in accumulation at G2/M phase at 1 uM after 24 hrs by flow cytometry; type: functional; set-up: scale not given: the % may be the effect or the level left; summary of the method: as §1
A2780 [6] = assay: Inhibition of DNA synthesis in human A2780 cells assessed as decrease in […] incorporation at 1 uM after 24 hrs by flow cytometry; type: functional; set-up: scale not given: the % may be the effect or the level left; summary of the method: as §1
A2780 [7] = assay: Antitumor activity against human A2780 cells xenografted in nude mouse assessed as tumor growth inhibition at 20 mg/kg, po BID for 10 consecutive days; type: functional; set-up: scale not given: the % may be the effect or the level left
Summary of the method: (§2)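 A2780 human ovarian xenografts were grown in nude mice. Compound was given orally at 20, 30 or 40 mg/kg twice daily for 10 consecutive days. The read-out was tumor growth inhibition.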

A2780 [8] = assay: Antitumor activity against human A2780 cells xenografted in nude mouse assessed as tumor growth inhibition at 30 mg/kg, po BID for 10 consecutive days; type: functional; set-up: scale not given: the % may be the effect or the level left; summary of the method: as §2
A2780 [9] = assay: Antitumor activity against human A2780 cells xenografted in nude mouse assessed as tumor growth inhibition at 40 mg/kg, po BID for 10 consecutive days; type: functional; set-up: scale not given: the % may be the effect or the level left; summary of the method: as §2
[10] = Inhibition of PDGFR
[11] = biological target: Mast/stem cell growth factor receptor Kit (Homo sapiens, UniProt P10721); assay: Inhibition of C-KIT
[12] = biological target: Vascular endothelial growth factor receptor 3 (Homo sapiens, UniProt P35916); assay: Inhibition of VEGFR3
[13] = biological target: Serine/threonine-protein kinase Nek6 (Homo sapiens, UniProt Q9HC98); assay: Inhibition of NEK6
[14] = Inhibition of NIM
[15] = biological target: Fibroblast growth factor receptor 1 (Homo sapiens, UniProt P11362); assay: Inhibition of FGFR1
Sequence of Fibroblast growth factor receptor 1 (P11362 whole entry): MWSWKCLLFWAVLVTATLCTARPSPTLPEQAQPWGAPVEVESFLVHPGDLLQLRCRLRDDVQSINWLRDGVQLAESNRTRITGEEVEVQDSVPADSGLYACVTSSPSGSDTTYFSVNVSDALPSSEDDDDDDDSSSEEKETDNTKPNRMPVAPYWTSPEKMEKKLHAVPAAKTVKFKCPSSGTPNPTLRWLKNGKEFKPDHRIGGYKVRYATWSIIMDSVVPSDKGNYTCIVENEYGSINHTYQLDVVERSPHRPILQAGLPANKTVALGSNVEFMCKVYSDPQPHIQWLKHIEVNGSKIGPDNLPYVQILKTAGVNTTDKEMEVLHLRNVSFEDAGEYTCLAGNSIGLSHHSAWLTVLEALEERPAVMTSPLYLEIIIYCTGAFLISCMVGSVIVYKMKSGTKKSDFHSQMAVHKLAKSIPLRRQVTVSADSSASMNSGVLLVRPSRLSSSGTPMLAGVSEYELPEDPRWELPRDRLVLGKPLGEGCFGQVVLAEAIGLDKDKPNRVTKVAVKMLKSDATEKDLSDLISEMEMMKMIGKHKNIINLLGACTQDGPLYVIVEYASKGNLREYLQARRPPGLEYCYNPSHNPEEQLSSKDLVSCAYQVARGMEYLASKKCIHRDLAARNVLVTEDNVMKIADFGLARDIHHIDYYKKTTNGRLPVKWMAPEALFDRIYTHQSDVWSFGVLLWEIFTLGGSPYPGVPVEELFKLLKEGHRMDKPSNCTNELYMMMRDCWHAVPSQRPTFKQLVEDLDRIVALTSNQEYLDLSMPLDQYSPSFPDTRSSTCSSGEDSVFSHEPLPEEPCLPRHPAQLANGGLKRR

[16] = biological target: Proto-oncogene tyrosine-protein kinase receptor Ret (Homo sapiens, UniProt P07949); assay: Inhibition of RET
[17] = Inhibition of SULU1
Aurora kinase B = Aurora kinase B (Homo sapiens, UniProt Q96GD4); assay: Inhibition of Aurora B
[18] = biological target: RAC-alpha serine/threonine-protein kinase (Homo sapiens, UniProt P31749); assay: Inhibition of AKT1
[19] = biological target: Cell division cycle 7-related protein kinase (Homo sapiens, UniProt O00311); assay: Inhibition of CDC7
Sequence of Cell division cycle 7-related protein kinase (O00311 whole entry): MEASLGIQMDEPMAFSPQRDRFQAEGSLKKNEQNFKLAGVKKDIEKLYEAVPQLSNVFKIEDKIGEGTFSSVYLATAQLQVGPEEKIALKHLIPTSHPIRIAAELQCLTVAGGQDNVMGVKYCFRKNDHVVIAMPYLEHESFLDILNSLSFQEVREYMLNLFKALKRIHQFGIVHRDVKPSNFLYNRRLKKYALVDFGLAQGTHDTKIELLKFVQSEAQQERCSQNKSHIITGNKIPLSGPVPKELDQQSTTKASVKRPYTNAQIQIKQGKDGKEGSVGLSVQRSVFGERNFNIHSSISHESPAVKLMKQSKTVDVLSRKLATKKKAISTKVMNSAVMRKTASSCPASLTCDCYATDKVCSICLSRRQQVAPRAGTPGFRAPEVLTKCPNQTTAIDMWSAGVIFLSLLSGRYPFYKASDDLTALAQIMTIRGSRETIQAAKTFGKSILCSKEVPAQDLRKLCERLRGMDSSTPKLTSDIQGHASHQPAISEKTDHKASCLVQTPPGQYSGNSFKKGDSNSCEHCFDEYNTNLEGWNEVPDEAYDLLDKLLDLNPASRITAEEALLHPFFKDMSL

[20] = biological target: Serine/threonine-protein kinase Chk1 (Homo sapiens, UniProt O14757); assay: Inhibition of CHK1
Sequence of Serine/threonine-protein kinase Chk1 (O14757 whole entry): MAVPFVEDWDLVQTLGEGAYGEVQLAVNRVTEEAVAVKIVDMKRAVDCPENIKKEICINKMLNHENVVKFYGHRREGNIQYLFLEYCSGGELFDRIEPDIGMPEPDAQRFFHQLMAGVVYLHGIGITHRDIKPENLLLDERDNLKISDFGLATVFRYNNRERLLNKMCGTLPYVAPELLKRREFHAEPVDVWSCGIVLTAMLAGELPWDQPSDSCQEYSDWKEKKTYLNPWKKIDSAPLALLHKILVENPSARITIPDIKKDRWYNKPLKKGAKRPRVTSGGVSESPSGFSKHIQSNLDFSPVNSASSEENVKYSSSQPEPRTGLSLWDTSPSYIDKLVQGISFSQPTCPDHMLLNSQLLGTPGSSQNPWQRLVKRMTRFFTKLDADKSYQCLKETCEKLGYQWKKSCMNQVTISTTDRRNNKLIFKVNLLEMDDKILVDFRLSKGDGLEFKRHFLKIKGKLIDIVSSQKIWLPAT

[21] = Inhibition of CK2
[22] = biological target: Mitogen-activated protein kinase 1 (Homo sapiens, UniProt P28482); assay: Inhibition of ERK2
[23] = biological target: Glycogen synthase kinase-3 beta (Homo sapiens, UniProt P49841); assay: Inhibition of GSK3-beta
[24] = biological target: Insulin-like growth factor 1 receptor (Homo sapiens, UniProt P08069); assay: Inhibition of IGF1R
Sequence of Insulin-like growth factor 1 receptor (P08069 31-736 limits assumed): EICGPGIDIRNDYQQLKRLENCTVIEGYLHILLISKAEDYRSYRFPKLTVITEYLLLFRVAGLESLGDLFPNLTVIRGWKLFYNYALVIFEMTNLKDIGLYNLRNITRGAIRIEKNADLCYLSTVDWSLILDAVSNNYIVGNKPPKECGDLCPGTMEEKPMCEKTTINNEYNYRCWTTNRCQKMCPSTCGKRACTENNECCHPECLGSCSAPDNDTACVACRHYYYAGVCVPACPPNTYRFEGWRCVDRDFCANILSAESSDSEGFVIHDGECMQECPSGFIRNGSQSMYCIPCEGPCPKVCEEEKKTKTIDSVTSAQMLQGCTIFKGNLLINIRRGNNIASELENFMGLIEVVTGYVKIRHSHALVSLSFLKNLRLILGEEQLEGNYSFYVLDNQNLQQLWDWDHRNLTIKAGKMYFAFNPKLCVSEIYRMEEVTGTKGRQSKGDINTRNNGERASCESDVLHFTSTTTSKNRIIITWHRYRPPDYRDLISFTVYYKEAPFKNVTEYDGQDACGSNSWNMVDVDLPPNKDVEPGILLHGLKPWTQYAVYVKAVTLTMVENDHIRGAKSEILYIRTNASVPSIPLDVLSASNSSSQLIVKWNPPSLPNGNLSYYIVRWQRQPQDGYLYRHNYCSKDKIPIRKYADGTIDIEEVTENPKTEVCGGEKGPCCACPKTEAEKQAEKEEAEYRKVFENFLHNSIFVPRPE
Sequence of Insulin-like growth factor 1 receptor (P08069 741-1367 limits assumed): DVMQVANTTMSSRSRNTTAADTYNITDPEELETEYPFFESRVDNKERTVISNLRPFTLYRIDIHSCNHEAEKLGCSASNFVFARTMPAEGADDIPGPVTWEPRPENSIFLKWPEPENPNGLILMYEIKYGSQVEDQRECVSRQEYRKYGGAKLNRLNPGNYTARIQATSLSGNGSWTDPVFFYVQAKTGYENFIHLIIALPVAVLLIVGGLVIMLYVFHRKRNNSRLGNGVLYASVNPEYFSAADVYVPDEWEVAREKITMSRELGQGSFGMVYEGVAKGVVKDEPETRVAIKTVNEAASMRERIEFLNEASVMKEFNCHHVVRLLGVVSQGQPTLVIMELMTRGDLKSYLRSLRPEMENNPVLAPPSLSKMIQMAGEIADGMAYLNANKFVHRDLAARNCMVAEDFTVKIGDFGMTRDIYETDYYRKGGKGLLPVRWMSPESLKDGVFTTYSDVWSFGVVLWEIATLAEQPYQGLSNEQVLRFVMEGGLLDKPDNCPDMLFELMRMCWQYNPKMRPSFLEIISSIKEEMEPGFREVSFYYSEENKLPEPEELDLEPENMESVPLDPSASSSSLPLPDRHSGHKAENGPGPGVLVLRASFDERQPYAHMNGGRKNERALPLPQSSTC

[25] = biological target: Inhibitor of nuclear factor kappa-B kinase subunit epsilon (Homo sapiens, UniProt Q14164); assay: Inhibition of IKKi
[26] = biological target: Inhibitor of nuclear factor kappa-B kinase subunit beta (Homo sapiens, UniProt O14920); assay: Inhibition of IKK2
Sequence of Inhibitor of nuclear factor kappa-B kinase subunit beta (O14920 whole entry): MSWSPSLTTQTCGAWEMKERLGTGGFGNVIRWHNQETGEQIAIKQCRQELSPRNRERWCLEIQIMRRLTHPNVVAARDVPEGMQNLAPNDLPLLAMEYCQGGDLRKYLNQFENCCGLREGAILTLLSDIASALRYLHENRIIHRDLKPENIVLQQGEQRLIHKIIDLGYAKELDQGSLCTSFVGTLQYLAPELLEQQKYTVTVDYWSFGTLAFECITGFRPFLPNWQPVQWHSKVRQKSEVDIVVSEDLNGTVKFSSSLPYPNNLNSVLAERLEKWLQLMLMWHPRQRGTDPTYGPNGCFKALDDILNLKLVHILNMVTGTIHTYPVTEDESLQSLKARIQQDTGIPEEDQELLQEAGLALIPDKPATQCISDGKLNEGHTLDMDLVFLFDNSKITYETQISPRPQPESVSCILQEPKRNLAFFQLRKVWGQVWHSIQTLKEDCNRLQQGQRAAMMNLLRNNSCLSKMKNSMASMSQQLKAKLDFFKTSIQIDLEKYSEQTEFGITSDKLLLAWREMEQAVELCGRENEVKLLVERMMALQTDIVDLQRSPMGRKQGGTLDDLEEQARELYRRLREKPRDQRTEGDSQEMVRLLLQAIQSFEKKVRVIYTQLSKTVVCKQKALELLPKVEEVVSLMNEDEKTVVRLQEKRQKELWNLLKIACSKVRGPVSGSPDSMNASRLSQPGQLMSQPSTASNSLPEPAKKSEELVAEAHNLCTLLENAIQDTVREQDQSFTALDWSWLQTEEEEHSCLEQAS

Insulin receptor = Insulin receptor (Homo sapiens, UniProt P06213); assay: Inhibition of IR
[27] = biological target: Tyrosine-protein kinase Lyn (Homo sapiens, UniProt P07948); assay: Inhibition of LYN
Sequence of Tyrosine-protein kinase Lyn (P07948 whole entry): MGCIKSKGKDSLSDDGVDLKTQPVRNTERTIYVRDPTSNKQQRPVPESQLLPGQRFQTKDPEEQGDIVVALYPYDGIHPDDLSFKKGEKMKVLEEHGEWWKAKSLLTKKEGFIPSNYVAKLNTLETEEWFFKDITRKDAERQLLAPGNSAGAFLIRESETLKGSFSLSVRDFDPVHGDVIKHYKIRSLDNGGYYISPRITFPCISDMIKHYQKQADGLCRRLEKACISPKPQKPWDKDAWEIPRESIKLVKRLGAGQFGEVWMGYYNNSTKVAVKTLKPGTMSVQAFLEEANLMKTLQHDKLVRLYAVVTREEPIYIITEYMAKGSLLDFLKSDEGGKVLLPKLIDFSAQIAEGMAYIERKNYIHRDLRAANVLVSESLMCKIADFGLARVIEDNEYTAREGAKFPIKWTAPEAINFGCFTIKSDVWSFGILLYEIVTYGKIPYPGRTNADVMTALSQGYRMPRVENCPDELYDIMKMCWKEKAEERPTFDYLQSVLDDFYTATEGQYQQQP

[28] = biological target: MAP kinase-activated protein kinase 2 (Homo sapiens, UniProt P49137); assay: Inhibition of MAPKAPK2
Sequence of MAP kinase-activated protein kinase 2 (P49137 whole entry): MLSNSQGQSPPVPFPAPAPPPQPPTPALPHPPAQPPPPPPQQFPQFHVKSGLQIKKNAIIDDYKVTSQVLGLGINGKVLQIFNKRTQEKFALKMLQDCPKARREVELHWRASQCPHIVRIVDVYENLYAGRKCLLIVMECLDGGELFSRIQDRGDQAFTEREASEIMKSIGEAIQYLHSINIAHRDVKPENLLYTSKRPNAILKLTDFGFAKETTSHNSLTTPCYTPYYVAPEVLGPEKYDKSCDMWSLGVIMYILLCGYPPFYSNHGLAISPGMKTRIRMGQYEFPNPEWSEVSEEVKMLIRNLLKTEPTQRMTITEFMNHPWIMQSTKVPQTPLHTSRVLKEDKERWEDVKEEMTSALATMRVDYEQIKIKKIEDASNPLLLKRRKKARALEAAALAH

[29] = biological target: Serine/threonine-protein kinase PAK 4 (Homo sapiens, UniProt O96013); assay: Inhibition of PAK4
[30] = biological target: 3-phosphoinositide-dependent protein kinase 1 (Homo sapiens, UniProt O15530); assay: Inhibition of PDK1
[31] = biological target: cAMP-dependent protein kinase catalytic subunit alpha (Homo sapiens, UniProt P17612); assay: Inhibition of PKAalpha
[32] = biological target: Protein kinase C beta type (Homo sapiens, UniProt P05771); assay: Inhibition of PKCbeta
[33] = biological target: Serine/threonine-protein kinase PLK1 (Homo sapiens, UniProt P53350); assay: Inhibition of PLK1
[34] = biological target: Mitogen-activated protein kinase 14 (Homo sapiens, UniProt Q16539); assay: Inhibition of P38alpha
[35] = biological target: Mitogen-activated protein kinase 11 (Homo sapiens, UniProt Q15759); assay: Inhibition of P38beta
[36] = biological target: STE20-like serine/threonine-protein kinase (Homo sapiens, UniProt Q9H2G2); assay: Inhibition of STLK2
[37] = biological target: Vascular endothelial growth factor receptor 2 (Homo sapiens, UniProt P35968); assay: Inhibition of VEGFR2
[38] = biological target: Tyrosine-protein kinase ZAP-70 (Homo sapiens, UniProt P43403); assay: Inhibition of ZAP-70
Aurora kinase A = biological target: T1, Aurora kinase A (Homo sapiens, UniProt O14965); assay: Inhibition of Aurora A
T1 sequence (O14965 whole entry): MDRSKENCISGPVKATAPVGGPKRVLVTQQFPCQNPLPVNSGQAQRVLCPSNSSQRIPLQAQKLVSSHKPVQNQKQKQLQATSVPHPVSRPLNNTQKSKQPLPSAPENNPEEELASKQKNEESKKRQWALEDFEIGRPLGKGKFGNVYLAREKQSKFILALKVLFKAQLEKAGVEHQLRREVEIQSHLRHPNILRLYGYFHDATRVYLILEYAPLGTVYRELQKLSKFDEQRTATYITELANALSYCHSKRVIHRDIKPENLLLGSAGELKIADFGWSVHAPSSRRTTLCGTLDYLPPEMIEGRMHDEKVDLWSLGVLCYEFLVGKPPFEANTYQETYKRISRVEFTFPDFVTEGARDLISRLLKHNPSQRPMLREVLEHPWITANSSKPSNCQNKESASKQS

A2780 [39] = assay: Antiproliferative activity against human A2780 cells after 72 hrs by cell Titer_Glo assay; type: functional, cell-based; details: A2780, 72 h
Summary of the method: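 A2780 cells were seeded at 10000–30000 cells/cm² in medium with 10% FCS. After 24 h they were treated with serial dilutions of compound, in two replicates. Cell amount was read by Cell Titer Glo 72 h after treatment. IC50 came from sigmoidal fitting.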

CNC(=O)c1nn(C)c2c1C(C)(C)Cc1cnc(Nc3ccc(N4CCN(C)CC4)cc3)nc1-2 [MILCICLIB]
solubility [1]: 191 µM (≈ 88 µg/mL) | IC50 [2]: 0.398 µM | Activity (A2780 [3]): 49% | Activity (A2780 [4]): 68% | Activity (A2780 [5]): 40% | Activity (A2780 [6]): 75% | Activity (A2780 [7]): 53% | Activity (A2780 [8]): 76% | Activity (A2780 [9]): 91% | IC50 [10]: 0.579 µM | IC50 [11]: 0.668 µM | IC50 [12]: 0.92 µM | IC50 [13]: 1.06 µM | IC50 [14]: 1.17 µM | IC50 [15]: 1.21 µM | IC50 [16]: 1.93 µM | IC50 [17]: 2.87 µM | IC50 (Aurora kinase B): 4.17 µM | IC50 [18]: > 10 µM | IC50 [19]: > 10 µM | IC50 [20]: > 10 µM | IC50 [21]: > 10 µM | IC50 [22]: > 10 µM | IC50 [23]: > 10 µM | IC50 [24]: > 10 µM | IC50 [25]: > 10 µM | IC50 [26]: > 10 µM | IC50 (Insulin receptor): > 10 µM | IC50 [27]: > 10 µM | IC50 [28]: > 10 µM | IC50 [29]: > 10 µM | IC50 [30]: > 10 µM | IC50 [31]: > 10 µM | IC50 [32]: > 10 µM | IC50 [33]: > 10 µM | IC50 [34]: > 10 µM | IC50 [35]: > 10 µM | IC50 [36]: > 10 µM | IC50 [37]: > 10 µM | IC50 [38]: > 10 µM | IC50 (Aurora kinase A): 1.05 µM | IC50 (A2780 [39]): 0.2 µM

— ChEMBL document CHEMBL1151962, “Identification of N,1,4,4-tetramethyl-8-{[4-(4-methylpiperazin-1-yl)phenyl]amino}-4,5-dihydro-1H-pyrazolo[4,3-h]quinazoline-3-carboxamide (PHA-848125), a potent, orally available cyclin dependent kinase inhibitor” (J Med Chem, 2009)
